The record followed here is ChEMBL document CHEMBL3421623 (J Med Chem, 2015).

In one data set the target is Cytochrome P450 2D6 (Homo sapiens, UniProt P10635). Nature of the data set: Inhibition of human recombinant CYP2D6 after 30 mins by fluorescence assay. In kind it is ADME.
A further data set addresses T1, Cytochrome P450 2A6 (Homo sapiens, UniProt P11509).
T1 sequence (P11509 whole entry): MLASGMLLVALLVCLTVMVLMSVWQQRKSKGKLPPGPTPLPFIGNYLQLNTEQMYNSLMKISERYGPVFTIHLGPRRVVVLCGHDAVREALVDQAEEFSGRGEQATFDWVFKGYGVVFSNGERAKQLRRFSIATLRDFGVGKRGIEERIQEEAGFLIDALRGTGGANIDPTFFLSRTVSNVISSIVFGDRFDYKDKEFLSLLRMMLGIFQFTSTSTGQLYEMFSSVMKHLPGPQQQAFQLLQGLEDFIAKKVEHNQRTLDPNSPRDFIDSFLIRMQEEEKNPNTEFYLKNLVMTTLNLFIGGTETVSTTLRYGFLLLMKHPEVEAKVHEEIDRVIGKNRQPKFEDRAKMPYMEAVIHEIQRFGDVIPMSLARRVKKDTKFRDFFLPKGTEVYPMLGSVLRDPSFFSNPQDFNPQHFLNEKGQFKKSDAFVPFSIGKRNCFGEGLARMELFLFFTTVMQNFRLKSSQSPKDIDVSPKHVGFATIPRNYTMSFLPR
Nature of the data set: Inhibition of human recombinant CYP2A6 assessed as metabolism of coumarin to 7-hydroxycoumarin after 30 mins by fluorescence assay. In kind it is ADME.

A further data set concerns the target Cytochrome P450 3A4 (Homo sapiens, UniProt P08684). The experiment in a line: Inhibition of human recombinant CYP3A4 assessed as metabolism of 7-benzyloxy-4-trifluoromethylcoumarin to HFC after 30 mins by fluorescence assay. In kind it is ADME.
A further data set concerns the target Cytochrome P450 3A5 (Homo sapiens, UniProt P20815). The experiment in a line: Inhibition of human recombinant CYP3A5 assessed as metabolism of 7-benzyloxy-4-trifluoromethylcoumarin to HFC after 30 mins by fluorescence assay. In kind it is ADME.
Data set [1] deals with T2, Estrogen receptor (Homo sapiens) (UniProt P03372).
T2 sequence (whole entry): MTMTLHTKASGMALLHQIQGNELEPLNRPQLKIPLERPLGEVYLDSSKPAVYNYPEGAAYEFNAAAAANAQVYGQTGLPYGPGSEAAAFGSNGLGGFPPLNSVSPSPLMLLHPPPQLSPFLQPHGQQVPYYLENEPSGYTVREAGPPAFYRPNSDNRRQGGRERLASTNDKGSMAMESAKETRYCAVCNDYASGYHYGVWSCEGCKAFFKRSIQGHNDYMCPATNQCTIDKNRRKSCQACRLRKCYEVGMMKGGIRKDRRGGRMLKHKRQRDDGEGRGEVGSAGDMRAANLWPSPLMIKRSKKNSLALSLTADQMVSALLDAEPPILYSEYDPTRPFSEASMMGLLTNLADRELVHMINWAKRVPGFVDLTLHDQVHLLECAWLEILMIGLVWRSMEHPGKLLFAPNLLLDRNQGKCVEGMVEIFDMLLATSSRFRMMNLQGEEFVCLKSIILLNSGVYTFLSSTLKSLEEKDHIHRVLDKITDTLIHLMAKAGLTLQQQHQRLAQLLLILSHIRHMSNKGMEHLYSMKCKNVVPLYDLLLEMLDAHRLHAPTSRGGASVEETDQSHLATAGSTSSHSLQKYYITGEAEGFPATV
Nature of the data set: Antiestrogenic effect at estrogen receptor in human MCF7 cells assessed as inhibition of E2-induced progesterone receptor mRNA expression at 1000 nM after 24 hrs by real time quantitative PCR. In kind it is cell-based. More on the design: scale not given: the % may be the effect or the level left. Summed up:
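MCF-7 cells (10⁵/well) grown in MEM + 10% FBS at 37 °C, 5% CO₂, then preconditioned 72 h in charcoal-stripped FBS. Treated 24 h with 1 μM compound or vehicle (0.1% methanol) plus 10 nM E2 in MEM/10% charcoal-stripped FBS. PGR mRNA extracted after genomic DNA removal and quantified by qPCR (40 cycles, Ct). Reported as % of E2-alone expression (100%); 1 μM endoxifen as positive control.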

The target of the next data set is T3, Cytochrome P450 1A2 (Homo sapiens, UniProt P05177).
T3 sequence (P05177 whole entry): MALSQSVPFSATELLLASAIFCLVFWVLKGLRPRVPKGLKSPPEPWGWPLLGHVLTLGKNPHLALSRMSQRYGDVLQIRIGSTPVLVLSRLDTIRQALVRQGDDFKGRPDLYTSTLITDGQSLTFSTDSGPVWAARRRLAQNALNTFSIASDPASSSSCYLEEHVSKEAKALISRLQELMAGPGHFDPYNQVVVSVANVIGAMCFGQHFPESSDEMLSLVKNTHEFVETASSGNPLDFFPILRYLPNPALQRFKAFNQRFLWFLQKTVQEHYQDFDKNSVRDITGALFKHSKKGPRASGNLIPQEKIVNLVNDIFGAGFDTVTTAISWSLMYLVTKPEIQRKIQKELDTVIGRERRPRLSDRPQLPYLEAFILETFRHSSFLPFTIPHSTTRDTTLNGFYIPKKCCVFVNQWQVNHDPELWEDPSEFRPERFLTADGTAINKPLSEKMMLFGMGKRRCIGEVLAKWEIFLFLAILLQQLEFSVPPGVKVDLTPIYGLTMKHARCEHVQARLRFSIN
Nature of the data set: Inhibition of human recombinant CYP1A2 assessed as metabolism of 3-cyano-7-ethoxycoumarin after 30 mins by fluorescence assay. In kind it is ADME.

The next data set deals with Estrogen receptor beta (Homo sapiens, UniProt Q92731). Nature of the data set: Displacement of fluorescein-labeled ES2 from human recombinant ERbeta receptor after 2 hrs by fluorescence polarization assay. Put shortly: (§1)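 Fluorescence polarization competition. Compound in methanol or DMSO mixed with ES2 screening buffer (100 mM potassium phosphate, 100 μg/mL BGG, 0.02% NaN₃). Preformed complex added to final 9 nM ES2 with 30 nM ER-α or 20 nM ER-β. Polarization expressed as % of vehicle control; EC50 from one-site competition fit.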
Background: In fluorescence polarisation assays a small probe gives low polarisation when free and higher when bound to something large.

For the next data set, the target named is T4, Estrogen receptor (Homo sapiens, UniProt P03372).
T4 sequence (P03372 whole entry): T2 sequence (whole entry)
Nature of the data set: Displacement of fluorescein-labeled ES2 from human recombinant ERalpha receptor after 2 hrs by fluorescence polarization assay. Put shortly: as §1

The target in the next data set is T5, Aromatase (Homo sapiens, UniProt P11511).
T5 sequence (P11511 whole entry): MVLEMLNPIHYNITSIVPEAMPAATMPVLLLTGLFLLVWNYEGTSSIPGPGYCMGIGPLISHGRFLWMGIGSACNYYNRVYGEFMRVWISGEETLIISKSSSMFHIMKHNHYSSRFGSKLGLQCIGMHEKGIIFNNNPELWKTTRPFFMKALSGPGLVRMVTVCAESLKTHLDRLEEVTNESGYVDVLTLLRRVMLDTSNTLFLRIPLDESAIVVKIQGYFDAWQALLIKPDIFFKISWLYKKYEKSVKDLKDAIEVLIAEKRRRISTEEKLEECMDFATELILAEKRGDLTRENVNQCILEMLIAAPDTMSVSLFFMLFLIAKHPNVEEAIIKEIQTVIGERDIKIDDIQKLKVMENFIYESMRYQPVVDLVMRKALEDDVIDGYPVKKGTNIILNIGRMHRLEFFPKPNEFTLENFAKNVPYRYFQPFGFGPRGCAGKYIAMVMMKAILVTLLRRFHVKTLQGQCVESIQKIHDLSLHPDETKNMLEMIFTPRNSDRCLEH
Nature of the data set: Inhibition of human recombinant aromatase using 7-methoxy-trifluoromethylcoumarin as substrate assessed as formation of fluorescent metabolite after 30 mins by fluorescence assay. Summed up: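 Recombinant human CYP19 with MFC substrate, converted to fluorescent HFC, in 0.1 M potassium phosphate pH 7.4. NADPH-regenerating mix (NADP⁺, MgCl₂, glucose-6-phosphate, G6PDH); compound prewarmed 10 min at 37 °C, then 30 min reaction stopped with Tris base in acetonitrile. Activity as % of vehicle control; IC50 from one-site competition fit; Ki from Lineweaver–Burk data by nonlinear regression.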

Sequence of Cytochrome P450 3A5 (P20815 whole entry): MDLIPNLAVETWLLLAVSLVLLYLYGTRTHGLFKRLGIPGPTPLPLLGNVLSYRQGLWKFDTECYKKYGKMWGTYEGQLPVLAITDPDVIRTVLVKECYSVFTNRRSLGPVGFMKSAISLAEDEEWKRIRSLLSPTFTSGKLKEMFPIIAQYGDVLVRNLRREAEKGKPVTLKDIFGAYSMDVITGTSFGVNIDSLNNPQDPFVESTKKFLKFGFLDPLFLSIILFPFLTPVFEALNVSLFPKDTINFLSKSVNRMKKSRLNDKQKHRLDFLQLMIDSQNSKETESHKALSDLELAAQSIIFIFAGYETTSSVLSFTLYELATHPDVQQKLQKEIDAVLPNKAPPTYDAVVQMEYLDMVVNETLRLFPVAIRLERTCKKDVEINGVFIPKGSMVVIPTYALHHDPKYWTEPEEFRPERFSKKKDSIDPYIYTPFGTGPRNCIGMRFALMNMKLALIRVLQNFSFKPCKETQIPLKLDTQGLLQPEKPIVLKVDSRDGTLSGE
Sequence of Cytochrome P450 2D6 (P10635 whole entry): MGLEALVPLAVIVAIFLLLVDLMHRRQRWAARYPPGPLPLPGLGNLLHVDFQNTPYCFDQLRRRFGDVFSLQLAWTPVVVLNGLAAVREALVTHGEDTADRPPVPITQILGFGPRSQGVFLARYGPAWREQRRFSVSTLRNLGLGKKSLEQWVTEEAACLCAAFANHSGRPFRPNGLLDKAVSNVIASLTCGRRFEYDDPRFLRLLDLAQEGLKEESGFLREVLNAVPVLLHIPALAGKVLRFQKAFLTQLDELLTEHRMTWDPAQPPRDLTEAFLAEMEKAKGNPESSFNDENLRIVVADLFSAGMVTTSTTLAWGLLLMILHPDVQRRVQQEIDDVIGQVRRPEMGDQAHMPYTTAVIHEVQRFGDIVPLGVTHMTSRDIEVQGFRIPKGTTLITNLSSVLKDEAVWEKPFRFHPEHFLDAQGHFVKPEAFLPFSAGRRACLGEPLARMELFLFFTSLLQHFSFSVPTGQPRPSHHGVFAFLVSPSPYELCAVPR
Sequence of Cytochrome P450 3A4 (P08684 whole entry): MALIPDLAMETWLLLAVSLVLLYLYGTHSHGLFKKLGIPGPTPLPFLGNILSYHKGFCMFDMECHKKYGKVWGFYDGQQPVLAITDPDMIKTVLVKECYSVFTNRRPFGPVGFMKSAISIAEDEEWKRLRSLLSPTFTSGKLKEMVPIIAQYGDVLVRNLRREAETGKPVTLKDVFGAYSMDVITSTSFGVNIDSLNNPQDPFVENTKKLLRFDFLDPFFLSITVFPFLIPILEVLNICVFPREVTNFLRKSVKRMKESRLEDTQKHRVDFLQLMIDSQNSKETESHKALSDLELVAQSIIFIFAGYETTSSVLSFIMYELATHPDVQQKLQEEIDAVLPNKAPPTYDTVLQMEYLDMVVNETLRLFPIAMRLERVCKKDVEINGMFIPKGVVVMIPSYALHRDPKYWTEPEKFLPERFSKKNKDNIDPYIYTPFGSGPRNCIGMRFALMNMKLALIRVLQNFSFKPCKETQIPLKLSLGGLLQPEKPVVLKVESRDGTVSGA
Sequence of Estrogen receptor beta (Q92731 whole entry): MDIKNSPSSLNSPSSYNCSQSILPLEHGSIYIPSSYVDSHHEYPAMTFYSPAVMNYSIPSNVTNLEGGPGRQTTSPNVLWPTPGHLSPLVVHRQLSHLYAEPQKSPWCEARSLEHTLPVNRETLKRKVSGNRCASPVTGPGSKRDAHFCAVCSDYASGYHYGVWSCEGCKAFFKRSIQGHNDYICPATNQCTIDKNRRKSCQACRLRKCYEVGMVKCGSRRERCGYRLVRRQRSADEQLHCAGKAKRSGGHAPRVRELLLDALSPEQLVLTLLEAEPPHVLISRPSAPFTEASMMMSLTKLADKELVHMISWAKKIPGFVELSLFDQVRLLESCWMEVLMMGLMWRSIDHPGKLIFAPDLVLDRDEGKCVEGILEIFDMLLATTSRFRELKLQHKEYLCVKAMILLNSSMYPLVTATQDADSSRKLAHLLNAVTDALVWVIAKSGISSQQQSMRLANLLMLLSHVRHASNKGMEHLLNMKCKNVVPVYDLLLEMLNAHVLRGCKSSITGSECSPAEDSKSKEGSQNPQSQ

As to `CC/C(=C(/c1ccc(O)cc1)c1ccc(OCCN)cc1)c1ccccc1` (mixture of isomers), the Ki (as a rule, a dissociation constant, usually derived from enzyme kinetics or from competition with a known ligand) on Cytochrome P450 2D6 was “Not Active”; on Cytochrome P450 2A6 it was 2180 nM; at Cytochrome P450 3A4 it was 375 nM; at Cytochrome P450 3A5, 829 nM. In addition, the “inhibition (INH)” value at Cytochrome P450 2D6 (human, recombinant enzyme, 0.5 h) is listed as “Not Active”. Moreover, the 50% inhibitory concentration (IC50) (in general, the point on the concentration scale where inhibition reaches its midpoint) at Cytochrome P450 2A6 was 6370 nM; at Cytochrome P450 3A4, 285 nM; on Cytochrome P450 3A5, 723 nM; on Cytochrome P450 1A2 it was 207 nM. The Activity in data set [1] was 32%.
Take `CC/C(=C(/c1ccc(O)cc1)c1ccc(OCCN)cc1)c1ccc(O)cc1` (mixture of isomers): the values for the half-maximal effective concentration (EC50) on Estrogen receptor beta and on Estrogen receptor were 9.5 nM and 15 nM, respectively. Besides, the IC50 at Cytochrome P450 2D6 came to 3600 nM; on Cytochrome P450 3A4 it was 1880 nM; at Cytochrome P450 3A5 it was 556 nM; at Aromatase, 45 nM; on Cytochrome P450 1A2, 207 nM. For the same compound, the Ki is 423 nM at Cytochrome P450 2D6 (read-out: Ki); 710 nM on Cytochrome P450 2A6; 1640 nM on Cytochrome P450 3A4; 855 nM at Cytochrome P450 3A5; 56 nM on Cytochrome P450 1A2. Besides, the Activity in data set [1] came to 14%.
